In brackets after ≈: the same amount, converted by molar mass. Activity calls are given as the source filed them. The calls are words filed in the database; no cut-off is given here.
Columns and labels:
[1] = Half life in iv dosed Swiss Albino mouse plasma; format: ADME, organism-based
Summary of the method: (§1)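 Swiss albino mice (6-8 weeks, ~25 g) dosed intravenously with compound in a cosolvent formulation diluted in 5% dextrose. Blood drawn by orbital bleed under mild ether at 3, 10, 30 min, 1, 2, 4, 6, 8 and 24 h into EDTA, with no more than five bleeds per mouse. Plasma was solvent-extracted and measured by C18 HPLC against an internal standard and a standard curve. Results are mean ± SD, n = 3.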

HT-29 = test: Cytotoxicity against human HT29 cells after 72 hrs by MTT assay; format: cell-based; details: Homo sapiens, HT-29, 72 h; read-out: IC50
Summary of the method: (§2)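 MTT assay. Cells seeded at 5000-10 000 per well and incubated at 37 °C in CO₂ with compound at 1-100 µg/mL in triplicate wells for 72 h, then MTT added. Absorbance read at 540 nm; % cytotoxicity = 100 × (1 − treated/control). IC50 obtained by nonlinear regression; NA means IC50 above 100 µg/mL.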

[2] = Inhibition of tubulin polymerization in bovine brain; parameters: species or system Bos taurus
Summary of the method: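 Compounds were added from DMSO stocks, with final DMSO below 0.4%. A340 was read every 60 s, and the area under the curve was taken as polymer amount, with the control set to 100%. IC50 is the concentration giving 50% inhibition.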

MIA PaCa-2 = test: Cytotoxicity against human MiaPaCa2 cells after 72 hrs by MTT assay; format: cell-based; details: Homo sapiens, MIA PaCa-2, 72 h; read-out: IC50; summary of the method: as §2
ECV-304 [3] = test: Enhanced mitotic arrest in human ECV304 cells assessed as accumulation at G2/M phase at 1 uM after 24 hrs relative to control; format: functional
Summary of the method: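 ECV304 at 1.5 × 10⁶ cells per 90 mm dish in DMEM with 10% FCS overnight, then 1 µM for 24 h in fresh medium. Cells trypsinised, fixed in ice-cold 70% ethanol, treated with trypsin inhibitor and RNase, and stained with propidium iodide in the dark at 4-10 °C for 1 h. Flow cytometry with low gate at 10% of the G1 peak; G1 and G2/M fractions against untreated control.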

[4] = Cytotoxicity against human Hep2 cells after 72 hrs by MTT assay; format: cell-based, HEp-2; details: Homo sapiens, HEp-2, 72 h; read-out: IC50; summary of the method: as §2
HEK293 = test: Cytotoxicity against human HEK293 cells after 72 hrs by MTT assay; format: cell-based; details: Homo sapiens, HEK293, 72 h; read-out: IC50; summary of the method: as §2
ECV-304 [5] = test: Apoptosis in strongly adherent human ECV304 cells at 1000 nM assessed as DNA fragmentation; format: functional, cell-based
Summary of the method: (§3)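 ECV304 plated at 2 × 10⁶ cells per 90 mm dish in DMEM with 10% FCS, allowed 5-6 h to reattach, then exposed to 10 nM-1 µM for 24 h in fresh medium; 100 nM positive control. Strongly and loosely adherent cells harvested separately and lysed (1 mM Tris-Cl, 20 mM EDTA pH 8, 1% NP-40).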

[6] = Cytotoxicity against human PA1 cells after 72 hrs by MTT assay; format: cell-based, PA-1; details: Homo sapiens, PA-1, 72 h; read-out: IC50; summary of the method: as §2
[7] = Mean residence time in iv dosed Swiss Albino mouse plasma; format: ADME, organism-based; summary of the method: as §1
[8] = Aqueous solubility in phosphate buffer at pH 7.4
Mus musculus = test: Volume of distribution in iv dosed Swiss Albino mouse plasma; format: ADME, organism-based; details: in vivo; summary of the method: as §1
[9] = Cytotoxicity against human primary tumor colon cells; format: cell-based
ECV-304 [10] = test: Apoptosis in strongly adherent human ECV304 cells at 100 nM assessed as DNA fragmentation; format: functional, cell-based; summary of the method: as §3
ECV-304 [11] = test: Apoptosis in strongly adherent human ECV304 cells at 10 nM assessed as DNA fragmentation; format: functional, cell-based; summary of the method: as §3
Homo sapiens = test: Antitumor activity in primary tumor colon xenografted Balb/C athymic nude mouse assessed as decreased tumor volume at 20 mg/kg, iv on day 19; format: functional, organism-based; parameters: dose 20 mg/kg
Summary of the method: (§4)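 PTC colon tumour cells (15 × 10⁶ cells/100 µL) inoculated subcutaneously in Balb/c athymic nude mice aged 6-8 weeks, about 20 g; 3 animals per group. Dosing began at about 500 mm³: 20 mg/kg i.v. once daily for 14 days, cosolvent formulation diluted in 5% dextrose; controls received vehicle. Caliper volume W×W×L×0.4 every fourth day; regression = (1 − treated/control volume) × 100; Dunnett comparison, p < 0.05.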

[12] = Antitumor activity in primary tumor colon xenografted Balb/C athymic nude mouse assessed as decreased tumor volume at 20 mg/kg, iv on day 22 relative to control; format: functional, Homo sapiens; parameters: scale not given: the % may be the effect or the level left; summary of the method: as §4
KB = test: Cytotoxicity against human KB cells after 72 hrs by MTT assay; format: cell-based; details: Homo sapiens, KB, 72 h; read-out: IC50; summary of the method: as §2
[13] = Cmax in iv dosed Swiss Albino mouse plasma; format: ADME, organism-based; parameters: route intravenous; summary of the method: as §1
L132 = test: Cytotoxicity against human L132 cells after 72 hrs by MTT assay; format: cell-based; details: Homo sapiens, L132, 72 h; read-out: IC50; summary of the method: as §2
ECV-304 [14] = test: Apoptosis in loosely adherent human ECV304 cells assessed as DNA fragmentation; format: functional, cell-based; summary of the method: as §3
[15] = AUC in iv dosed Swiss Albino mouse plasma; format: ADME, organism-based; summary of the method: as §1
DU-145 = test: Cytotoxicity against human DU145 cells after 72 hrs by MTT assay; format: cell-based; details: Homo sapiens, DU-145, 72 h; read-out: IC50; summary of the method: as §2
[16] = Clearance in iv dosed Swiss Albino mouse plasma; format: ADME, organism-based; summary of the method: as §1
[17] = Cytotoxicity against human ECV304 cells after 72 hrs by MTT assay; format: cell-based, ECV-304; details: Homo sapiens, ECV-304, 72 h; read-out: IC50; summary of the method: as §2

Compound | IC50 (HT-29) [µg/mL] | IC50 (MIA PaCa-2) [µg/mL] | IC50 [4] [µg/mL] | IC50 (HEK293) [µg/mL] | IC50 [6] [µg/mL] | IC50 (KB) [µg/mL] | IC50 (L132) [µg/mL] | IC50 (DU-145) [µg/mL] | IC50 [17] [µg/mL] | also measured
COc1ccc(C2=C(c3cc(OC)c(OC)c(OC)c3)/C(=N\O)C(O)C2)cc1 (stereo not drawn) | < 1 | < 1 | < 1 | 4.2 (≈ 10.9 µM) | < 1 | < 1 | < 1 | > 100 | < 1 | half-life [1]: 28.2 min; IC50 [2]: 1.75 µM; Activity (ECV-304 [3]): 59%; Activity (ECV-304 [5]): inactive; MRT [7]: 31.8 min; solubility [8]: 360 µM (≈ 139 µg/mL); Vdss (Mus musculus): 46.56 mL; IC50 [9]: 0.271 µg/mL (≈ 0.703 µM); Activity (ECV-304 [10]): inactive; Activity (ECV-304 [11]): inactive; Activity (Homo sapiens): Active; Activity [12]: 45.8%; Cmax [13]: 7050 ng/mL; Activity (ECV-304 [14]): Dose-dependent effect; AUC [15]: 3840 ng·h/mL; clearance [16]: 1.15 mL/min
COc1ccc(/C=C\c2cc(OC)c(OC)c(OC)c2)cc1O [COMBRETASTATIN A4] | 5 (≈ 15.8 µM) | < 1 | 5 (≈ 15.8 µM) | 5.7 (≈ 18 µM) | < 1 | < 1 | < 1 | 57 (≈ 180 µM) | < 1 | half-life [1]: 11.4 min; IC50 [2]: 0.98 µM; Activity (ECV-304 [3]): 41%; Activity (ECV-304 [5]): inactive; MRT [7]: 9 min; solubility [8]: 123 µM (≈ 38.8 µg/mL); Vdss (Mus musculus): 80.82 mL; Activity (ECV-304 [10]): inactive; Activity (ECV-304 [11]): inactive; Cmax [13]: 3830 ng/mL; AUC [15]: 920 ng·h/mL; clearance [16]: 4.86 mL/min
COc1ccc(OC)c(C2=C(c3cc(OC)c(OC)c(OC)c3)/C(=N\O)CC2O[Si](C)(C)C(C)(C)C)c1 (stereo not drawn) | 50 (≈ 94.4 µM) | 1 (≈ 1.89 µM) | 7 (≈ 13.2 µM) | 7 (≈ 13.2 µM) | 8.5 (≈ 16 µM) | > 100 | > 100 | > 100 | 6 (≈ 11.3 µM) | –
COc1ccc(C2=C(c3cc(OC)c(OC)c(OC)c3)/C(=N\O)C(OC(C)=O)C2)cc1Cl (stereo not drawn) | < 1 | 10 (≈ 21.6 µM) | < 1 | 32 (≈ 69.3 µM) | 37.5 (≈ 81.2 µM) | 50 (≈ 108 µM) | < 1 | 17 (≈ 36.8 µM) | 8 (≈ 17.3 µM) | –
COc1ccc(C2=C(c3cc(OC)c(OC)c(OC)c3)C(=O)C(OC(C)=O)C2)cc1F (stereo not drawn) | < 1 | 39.5 (≈ 91.8 µM) | < 1 | 59 (≈ 137 µM) | > 100 | 33 (≈ 76.7 µM) | < 1 | 16 (≈ 37.2 µM) | 41 (≈ 95.3 µM) | –
COc1ccc(C2=C(c3cc(OC)c(OC)c(OC)c3)C(=O)C(O)C2)cc1OC(C)C (stereo not drawn) | > 100 | > 100 | > 100 | > 100 | > 100 | > 100 | > 100 | > 100 | > 100 | –
CCOC(=O)COc1ccc(C2=C(c3cc(OC)c(OC)c(OC)c3)C(=O)CC2O)cc1 (stereo not drawn) | > 100 | > 100 | > 100 | > 100 | > 100 | > 100 | > 100 | > 100 | > 100 | –
COc1cc(C2=C(c3cc(C)c(OC)c(C)c3)C(OC(C)=O)C/C2=N/O)cc(OC)c1OC (stereo not drawn) | > 100 | > 100 | > 100 | > 100 | > 100 | > 100 | > 100 | > 100 | > 100 | –
COc1ccc(C2=C(c3cc(OC)c(OC)c(OC)c3)C(=O)C(OC(C)=O)C2)cc1Cl (stereo not drawn) | < 1 | 24 (≈ 53.7 µM) | < 1 | 60 (≈ 134 µM) | > 100 | 64 (≈ 143 µM) | < 1 | 64 (≈ 143 µM) | 3.5 (≈ 7.83 µM) | –
COc1ccc(C2=C(c3cc(OC)c(OC)c(OC)c3)C(=O)C(OC(C)=O)C2)cc1O (stereo not drawn) | < 1 | 18.5 (≈ 43.2 µM) | > 100 | 92 (≈ 215 µM) | 6 (≈ 14 µM) | 35 (≈ 81.7 µM) | 6 (≈ 14 µM) | > 100 | > 100 | –
COc1ccc(OC)c(C2=C(c3cc(OC)c(OC)c(OC)c3)C(=O)CC2O)c1 (stereo not drawn) | > 100 | > 100 | > 100 | > 100 | > 100 | > 100 | > 100 | > 100 | > 100 | –
CC(=O)OC1C/C(=N/O)C(c2ccccc2)=C1c1ccccc1 (stereo not drawn) | > 100 | 4.5 (≈ 14.6 µM) | > 100 | 92.3 (≈ 300 µM) | > 100 | 9 (≈ 29.3 µM) | > 100 | > 100 | > 100 | –
COc1ccc(C2=C(c3cc(OC)c(OC)c(OC)c3)CC(O)C2=O)cc1[N+](=O)[O-] (stereo not drawn) | > 100 | > 100 | > 100 | > 100 | > 100 | > 100 | > 100 | > 100 | > 100 | –
COc1ccc(C2=C(c3cc(OC)c(OC)c(OC)c3)C(=O)C(O)C2)cc1 (stereo not drawn) | < 1 | < 1 | < 1 | 6.3 (≈ 17 µM) | < 1 | < 1 | < 1 | > 100 | < 1 | Activity (ECV-304 [3]): 54%; Activity (ECV-304 [5]): inactive; Activity (ECV-304 [10]): inactive; Activity (ECV-304 [11]): inactive; Activity (ECV-304 [14]): Dose-dependent effect
COc1ccc(C2=C(c3cc(OC)c(OC)c(OC)c3)CC(O[Si](C)(C)C(C)(C)C)C2=O)cc1[N+](=O)[O-] (stereo not drawn) | > 100 | > 100 | > 100 | > 100 | > 100 | > 100 | > 100 | > 100 | > 100 | –
COc1ccc(C2=C(c3cc(OC)c(OC)c(OC)c3)/C(=N\O)C(O)C2)cc1O (stereo not drawn) | 69 (≈ 172 µM) | > 100 | 20 (≈ 49.8 µM) | > 100 | 26 (≈ 64.8 µM) | 90 (≈ 224 µM) | 81 (≈ 202 µM) | 10 (≈ 24.9 µM) | > 100 | –
COc1ccc(C2=C(c3cc(OC)c(OC)c(OC)c3)C(=O)CC2O[Si](C)(C)C(C)(C)C)cc1OC (stereo not drawn) | > 100 | > 100 | > 100 | > 100 | > 100 | > 100 | > 100 | > 100 | > 100 | –
COc1ccc(C2=C(c3cc(OC)c(OC)c(OC)c3)C(=O)C(O)C2)cc1F (stereo not drawn) | < 1 | 64 (≈ 165 µM) | < 1 | > 100 | > 100 | 4.5 (≈ 11.6 µM) | < 1 | 27 (≈ 69.5 µM) | 19.5 (≈ 50.2 µM) | –
COc1ccc(C2=C(c3cc(OC)c(OC)c(OC)c3)C(=O)CC2O)cc1O (stereo not drawn) | < 1 | > 100 | < 1 | > 100 | < 1 | < 1 | < 1 | 8 (≈ 20.7 µM) | > 100 | –
COc1cc(C2=C(c3ccccc3)C(O[Si](C)(C)C(C)(C)C)CC2=O)cc(OC)c1OC (stereo not drawn) | > 100 | > 100 | > 100 | > 100 | > 100 | > 100 | > 100 | > 100 | > 100 | –
